Assay results reported in ChEMBL document CHEMBL4699548, “Ultrasound assisted synthesis of tetrazole based pyrazolines and isoxazolines as potent anticancer agents via inhibition of tubulin polymerization” (Bioorg Med Chem Lett, 2020).
The source made the active and inactive calls. The rule behind the calls is not given here.

Columns and labels:
MCF7 = experiment: Cytotoxicity against human MCF7 cells assessed as reduction in cell viability by MTT assay; format: functional, cell-based
A549 = experiment: Cytotoxicity against human A549 cells assessed as reduction in cell viability by MTT assay; format: functional, cell-based
HepG2 = experiment: Cytotoxicity against human HepG2 cells assessed as reduction in cell viability by MTT assay; format: functional, cell-based
Tubulin = experiment: Inhibition of tubulin polymerization in human A549 cells assessed as decrease in polymerized fraction of tubulin content after 48 hrs by western blot analysis; format: cell-based
Outline: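 A549 cells exposed to test agents at 1 μM for 48 h. Soluble and polymerized tubulin fractions were collected separately and tubulin levels in each were detected by western blot.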

Tubulin (Homo sapiens) [1] = target: T1, Tubulin (Homo sapiens) (UniProt P68371+Q9H4B7+P0DPH7+P68366+Q13509+Q71U36+P04350+Q3ZCM7+P07437+P68363+Q9BQE3+Q6PEY2+Q13885+Q9BVA1+Q9BUF5); experiment: Inhibition of tubulin polymerization in human A549 cells assessed as decrease in polymerized fraction of tubulin content at 1 uM after 48 hrs by Western blot analysis relative to control; format: cell-based
Outline: (§1)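 A549 cells exposed to test agents at 1 μM for 48 h. Combretastatin A-4 (1 μM) run in parallel as positive control and DMSO as negative control. Soluble and polymerized tubulin fractions were collected separately and tubulin levels in each were detected by western blot.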

Tubulin (Homo sapiens) [2] = target: T1, Tubulin (Homo sapiens); experiment: Inhibition of tubulin polymerization in human A549 cells assessed as increase in soluble fraction of tubulin at 1 uM measured after 48 hrs by western blot analysis; format: cell-based; outline: as §1

Compound	IC50 (MCF7) [µM]	IC50 (A549) [µM]	IC50 (HepG2) [µM]	IC50 (Tubulin) [µM]	inhibition (Tubulin (Homo sapiens) [1]) [%]	inhibition (Tubulin (Homo sapiens) [2])
COc1cc(C2=NNC(c3ccc(C)cc3)C2)ccc1OCc1nnn[nH]1 (configuration not stated)	1.76	0.99	1.08			
COc1cc(C2=NNC(c3ccc(F)cc3)C2)ccc1OCc1nnn[nH]1 (configuration not stated)	0.92	0.94	0.85	2.16	65.4	Active
COc1ccc(/C=C\c2cc(OC)c(OC)c(OC)c2)cc1O [COMBRETASTATIN A4]	0.04	0.05	0.009			
COc1ccc(C2CC(c3ccc(OCc4nnn[nH]4)c(OC)c3)=NO2)cc1 (configuration not stated)	12.5	6.25	12.5			
COc1cc(C2=NOC(c3ccc(Cl)cc3)C2)ccc1OCc1nnn[nH]1 (configuration not stated)	6.25	6.25	12.5			
COc1ccc(C2CC(c3ccc(OCc4nnn[nH]4)c(OC)c3)=NN2)cc1OC (configuration not stated)	2.94	2.82	3.06			
COc1cc(C2=NNC(c3ccc(O)cc3)C2)ccc1OCc1nnn[nH]1 (configuration not stated)	1.94	1.16	2.02			
COc1ccc(C2CC(c3ccc(OCc4nnn[nH]4)c(OC)c3)=NN2)cc1 (configuration not stated)	3.1	3.12	2.98			
COc1ccc(C2CC(c3ccc(OCc4nnn[nH]4)c(OC)c3)=NO2)cc1OC (configuration not stated)	25	12.5	3.12			
COc1cc(C2=NOC(c3ccccc3)C2)ccc1OCc1nnn[nH]1 (configuration not stated)	12.5	6.25	6.25			
COc1cc(C2=NOC(c3ccc(C)cc3)C2)ccc1OCc1nnn[nH]1 (configuration not stated)	12.5	0.78	6.25			
COc1cc(C2=NNC(c3cccc(O)c3)C2)ccc1OCc1nnn[nH]1 (configuration not stated)	2.16	2.24	2.88			
COc1cc(C2=NNC(c3ccc(Cl)cc3)C2)ccc1OCc1nnn[nH]1 (configuration not stated)	1.04	1.11	0.96	2.94	62.6	Active
COc1cc(C2=NOC(c3ccc(F)cc3)C2)ccc1OCc1nnn[nH]1 (configuration not stated)	3.12	3.12	3.12			
COc1cc(C2=NOC(c3ccc(O)cc3)C2)ccc1OCc1nnn[nH]1 (configuration not stated)	25	3.12	6.25			
COc1cc(C2=NOC(c3cccc(O)c3)C2)ccc1OCc1nnn[nH]1 (configuration not stated)	6.25	25	1.56			
COc1cc(C2=NNC(c3ccccc3)C2)ccc1OCc1nnn[nH]1 (configuration not stated)	3.16	2.98	3.15			
